What was measured:
[1] = biological target: T1, Cyclin-dependent kinase 8 (Homo sapiens, UniProt P49336); assay: Inhibition of biotinylated ligand binding to wild-type human partial length CDK8 (M1 to T360 residues) expressed in Escherichia coli BL21 measured after 1 hr by kinomescan assay
[2] = tested on: MOLM-13; assay: cells; conditions: Homo sapiens, MOLM-13, 48 h
[3] = biological target: Protein-tyrosine kinase 2-beta (Homo sapiens) (UniProt Q14289); assay: Inhibition of biotinylated ligand binding to wild-type human full length PYK2 (M1 to E967 residues) expressed in bacterial expression system at 50 nM measured after 1 hr by kinomescan assay relative to control
[4] = biological target: Hormonally up-regulated neu tumor-associated kinase (Homo sapiens) (UniProt P57058); assay: Inhibition of biotinylated ligand binding to wild-type human partial length HUNK (A31 to K354 residues) expressed in bacterial expression system at 50 nM measured after 1 hr by kinomescan assay relative to control
[5] = biological target: Cyclin-dependent kinase 19 (Homo sapiens) (UniProt Q9BWU1); assay: Inhibition of biotinylated ligand binding to wild-type human partial length CDK11 (M1 to N360 residues) expressed in bacterial expression system at 50 nM measured after 1 hr by kinomescan assay relative to control
How it was run: (§1)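 T7 phage-tagged kinase lysates from E. coli BL21 were mixed with streptavidin beads carrying biotinylated ligand and 50 nM compound. Incubated 1 h at room temperature with shaking, washed, then eluted 30 min with 0.5 μM non-biotinylated ligand. Kinase was quantified by qPCR. POC = (test − positive)/(DMSO − positive) ×100, with a control compound as positive.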

[6] = tested on: MV4-11; assay: cells; conditions: Homo sapiens, MV4-11, 48 h
[7] = tested on: NRK; assay: cells; conditions: Rattus norvegicus, 48 h
[8] = biological target: T1, Cyclin-dependent kinase 8; assay: Inhibition of biotinylated ligand binding to wild-type human partial length CDK8 (M1 to T360 residues) expressed in Escherichia coli BL21 at 50 nM measured after 1 hr by kinomescan assay relative to control; how it was run: as §1
[9] = biological target: Citron Rho-interacting kinase (Homo sapiens) (UniProt O14578); assay: Inhibition of biotinylated ligand binding to wild-type human partial length CIT (M68 to E432 residues) expressed in bacterial expression system at 50 nM measured after 1 hr by kinomescan assay relative to control
[10] = biological target: Serine/threonine-protein kinase haspin (Homo sapiens) (UniProt Q8TF76); assay: Inhibition of biotinylated ligand binding to wild-type human partial length HASPIN (I452 to K798 residues) expressed in mammalian expression system at 50 nM measured after 1 hr by kinomescan assay relative to control
[11] = tested on: H9c2; assay: cells; conditions: Rattus norvegicus, H9c2, 48 h
[12] = biological target: cAMP-dependent protein kinase catalytic subunit beta (Homo sapiens) (UniProt P22694); assay: Inhibition of biotinylated ligand binding to wild-type human full length PKAC-beta (M1 to F351 residues) expressed in bacterial expression system at 50 nM measured after 1 hr by kinomescan assay relative to control
[13] = tested on: OCI-AML-3; assay: cells; conditions: Homo sapiens, OCI-AML-3, 48 h
[14] = biological target: Serine/threonine-protein kinase MAK (Homo sapiens) (UniProt P20794); assay: Inhibition of biotinylated ligand binding to wild-type human partial length MAK (M1 to P314 residues) expressed in bacterial expression system at 50 nM measured after 1 hr by kinomescan assay relative to control
[15] = biological target: cAMP-dependent protein kinase catalytic subunit alpha (Homo sapiens) (UniProt P17612); assay: Inhibition of biotinylated ligand binding to wild-type human partial length PKAC-alpha (G10 to F351 residues) expressed in bacterial expression system at 50 nM measured after 1 hr by kinomescan assay relative to control
[16] = biological target: Serine/threonine-protein kinase pim-2 (Homo sapiens) (UniProt Q9P1W9); assay: Inhibition of biotinylated ligand binding to wild-type human partial length PIM2 (M1 to E291 residues) expressed in bacterial expression system at 50 nM measured after 1 hr by kinomescan assay relative to control
[17] = biological target: 1-phosphatidylinositol 3-phosphate 5-kinase (Homo sapiens) (UniProt Q9Y2I7); assay: Inhibition of biotinylated ligand binding to wild-type human partial length PIKFYVE (F1512 to C2098 residues) expressed in mammalian expression system at 50 nM measured after 1 hr by kinomescan assay relative to control
[18] = biological target: Phosphatidylinositol 5-phosphate 4-kinase type-2 gamma (Homo sapiens) (UniProt Q8TBX8); assay: Inhibition of biotinylated ligand binding to wild-type human partial length PIP5K2C (M1 to A421 residues) expressed in mammalian expression system at 50 nM measured after 1 hr by kinomescan assay relative to control
How it was run: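 Competition binding: compound (final 50 nM; 40x DMSO stocks) was incubated with kinase and biotinylated-ligand streptavidin beads in 20% SeaBlock, 0.17x PBS, 0.05% Tween 20 and 6 mM DTT at room temperature for 1 h. After washing, kinase was eluted with 0.5 μM non-biotinylated ligand for 30 min and measured by qPCR. Percent of control was referenced to DMSO (100%) and control compound (0%).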

[19] = biological target: Inhibitor of nuclear factor kappa-B kinase subunit epsilon (Homo sapiens) (UniProt Q14164); assay: Inhibition of biotinylated ligand binding to wild-type human full length IKKE (M1 to V716 residues) expressed in bacterial expression system at 50 nM measured after 1 hr by kinomescan assay relative to control
How it was run: (§2)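 Kinases expressed as tags on T7 phage grown in an E. coli BL21-derived host, with lysates cleared by centrifugation and filtration. Streptavidin beads carried biotinylated ligand and were blocked with biotin. Kinase, beads and compound were incubated in binding buffer (20% SeaBlock, 0.17x PBS, 0.05% Tween 20, 6 mM DTT) at room temperature for 1 h. Bound kinase was eluted with free ligand and quantified by qPCR. POC was set between DMSO (100%) and control compound (0%).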

[20] = biological target: Receptor-interacting serine/threonine-protein kinase 1 (Homo sapiens) (UniProt Q13546); assay: Inhibition of biotinylated ligand binding to wild-type human partial length RIPK1 (M1 to K305 residues) expressed in bacterial expression system at 50 nM measured after 1 hr by kinomescan assay relative to control; how it was run: as §2

T1 sequence (P49336 whole entry, the tested form may be a part): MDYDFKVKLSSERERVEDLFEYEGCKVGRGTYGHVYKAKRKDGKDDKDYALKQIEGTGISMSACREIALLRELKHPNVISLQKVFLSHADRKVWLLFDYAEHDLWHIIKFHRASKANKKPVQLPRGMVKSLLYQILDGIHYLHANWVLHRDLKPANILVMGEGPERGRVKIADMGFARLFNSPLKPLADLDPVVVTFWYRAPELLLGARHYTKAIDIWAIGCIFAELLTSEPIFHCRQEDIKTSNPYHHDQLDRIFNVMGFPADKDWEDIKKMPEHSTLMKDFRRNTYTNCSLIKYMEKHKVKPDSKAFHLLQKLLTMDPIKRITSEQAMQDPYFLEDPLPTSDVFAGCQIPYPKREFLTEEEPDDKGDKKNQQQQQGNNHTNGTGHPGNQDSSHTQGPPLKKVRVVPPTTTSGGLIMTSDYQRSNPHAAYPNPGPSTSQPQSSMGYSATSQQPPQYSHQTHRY
Chain of Cyclin-dependent kinase 19 (Homo sapiens) (Q9BWU1 whole entry, the tested form may be a part): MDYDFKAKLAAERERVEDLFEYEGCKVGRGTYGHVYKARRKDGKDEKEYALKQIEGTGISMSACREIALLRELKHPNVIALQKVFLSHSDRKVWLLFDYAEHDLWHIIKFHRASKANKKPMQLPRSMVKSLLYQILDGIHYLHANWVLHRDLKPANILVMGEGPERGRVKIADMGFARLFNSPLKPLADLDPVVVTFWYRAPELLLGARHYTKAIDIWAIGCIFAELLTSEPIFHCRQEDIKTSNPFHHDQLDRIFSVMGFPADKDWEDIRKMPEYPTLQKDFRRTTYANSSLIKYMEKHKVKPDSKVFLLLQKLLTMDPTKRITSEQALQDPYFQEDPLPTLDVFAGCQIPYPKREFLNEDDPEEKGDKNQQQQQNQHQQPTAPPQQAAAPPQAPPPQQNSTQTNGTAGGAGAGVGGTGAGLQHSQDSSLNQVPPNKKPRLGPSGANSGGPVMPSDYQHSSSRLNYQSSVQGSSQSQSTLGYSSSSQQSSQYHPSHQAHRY
Chain of Phosphatidylinositol 5-phosphate 4-kinase type-2 gamma (Homo sapiens) (Q8TBX8 whole entry, the tested form may be a part): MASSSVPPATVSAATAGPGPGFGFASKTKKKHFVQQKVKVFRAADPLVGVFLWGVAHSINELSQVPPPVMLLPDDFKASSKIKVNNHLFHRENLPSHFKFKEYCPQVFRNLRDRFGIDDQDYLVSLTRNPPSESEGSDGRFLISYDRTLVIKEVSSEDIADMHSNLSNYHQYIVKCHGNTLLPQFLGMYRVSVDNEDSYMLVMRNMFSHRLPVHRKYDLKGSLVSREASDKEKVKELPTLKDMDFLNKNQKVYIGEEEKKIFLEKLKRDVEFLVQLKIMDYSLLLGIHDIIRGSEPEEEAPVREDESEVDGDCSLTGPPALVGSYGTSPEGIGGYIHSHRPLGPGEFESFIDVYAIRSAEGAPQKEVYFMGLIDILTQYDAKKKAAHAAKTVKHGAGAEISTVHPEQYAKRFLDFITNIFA
Chain of Serine/threonine-protein kinase pim-2 (Homo sapiens) (Q9P1W9 whole entry, looked up, the tested form may be a part): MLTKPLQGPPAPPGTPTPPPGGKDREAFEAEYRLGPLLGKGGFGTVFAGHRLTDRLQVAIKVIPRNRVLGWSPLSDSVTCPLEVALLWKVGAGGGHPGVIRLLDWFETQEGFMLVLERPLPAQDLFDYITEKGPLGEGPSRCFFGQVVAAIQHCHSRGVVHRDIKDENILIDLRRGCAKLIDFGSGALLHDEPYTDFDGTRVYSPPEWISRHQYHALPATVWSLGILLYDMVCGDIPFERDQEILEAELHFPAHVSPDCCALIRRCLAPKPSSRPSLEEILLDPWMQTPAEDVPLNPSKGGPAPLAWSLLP
Chain of 1-phosphatidylinositol 3-phosphate 5-kinase (Homo sapiens) (Q9Y2I7 whole entry, the tested form may be a part): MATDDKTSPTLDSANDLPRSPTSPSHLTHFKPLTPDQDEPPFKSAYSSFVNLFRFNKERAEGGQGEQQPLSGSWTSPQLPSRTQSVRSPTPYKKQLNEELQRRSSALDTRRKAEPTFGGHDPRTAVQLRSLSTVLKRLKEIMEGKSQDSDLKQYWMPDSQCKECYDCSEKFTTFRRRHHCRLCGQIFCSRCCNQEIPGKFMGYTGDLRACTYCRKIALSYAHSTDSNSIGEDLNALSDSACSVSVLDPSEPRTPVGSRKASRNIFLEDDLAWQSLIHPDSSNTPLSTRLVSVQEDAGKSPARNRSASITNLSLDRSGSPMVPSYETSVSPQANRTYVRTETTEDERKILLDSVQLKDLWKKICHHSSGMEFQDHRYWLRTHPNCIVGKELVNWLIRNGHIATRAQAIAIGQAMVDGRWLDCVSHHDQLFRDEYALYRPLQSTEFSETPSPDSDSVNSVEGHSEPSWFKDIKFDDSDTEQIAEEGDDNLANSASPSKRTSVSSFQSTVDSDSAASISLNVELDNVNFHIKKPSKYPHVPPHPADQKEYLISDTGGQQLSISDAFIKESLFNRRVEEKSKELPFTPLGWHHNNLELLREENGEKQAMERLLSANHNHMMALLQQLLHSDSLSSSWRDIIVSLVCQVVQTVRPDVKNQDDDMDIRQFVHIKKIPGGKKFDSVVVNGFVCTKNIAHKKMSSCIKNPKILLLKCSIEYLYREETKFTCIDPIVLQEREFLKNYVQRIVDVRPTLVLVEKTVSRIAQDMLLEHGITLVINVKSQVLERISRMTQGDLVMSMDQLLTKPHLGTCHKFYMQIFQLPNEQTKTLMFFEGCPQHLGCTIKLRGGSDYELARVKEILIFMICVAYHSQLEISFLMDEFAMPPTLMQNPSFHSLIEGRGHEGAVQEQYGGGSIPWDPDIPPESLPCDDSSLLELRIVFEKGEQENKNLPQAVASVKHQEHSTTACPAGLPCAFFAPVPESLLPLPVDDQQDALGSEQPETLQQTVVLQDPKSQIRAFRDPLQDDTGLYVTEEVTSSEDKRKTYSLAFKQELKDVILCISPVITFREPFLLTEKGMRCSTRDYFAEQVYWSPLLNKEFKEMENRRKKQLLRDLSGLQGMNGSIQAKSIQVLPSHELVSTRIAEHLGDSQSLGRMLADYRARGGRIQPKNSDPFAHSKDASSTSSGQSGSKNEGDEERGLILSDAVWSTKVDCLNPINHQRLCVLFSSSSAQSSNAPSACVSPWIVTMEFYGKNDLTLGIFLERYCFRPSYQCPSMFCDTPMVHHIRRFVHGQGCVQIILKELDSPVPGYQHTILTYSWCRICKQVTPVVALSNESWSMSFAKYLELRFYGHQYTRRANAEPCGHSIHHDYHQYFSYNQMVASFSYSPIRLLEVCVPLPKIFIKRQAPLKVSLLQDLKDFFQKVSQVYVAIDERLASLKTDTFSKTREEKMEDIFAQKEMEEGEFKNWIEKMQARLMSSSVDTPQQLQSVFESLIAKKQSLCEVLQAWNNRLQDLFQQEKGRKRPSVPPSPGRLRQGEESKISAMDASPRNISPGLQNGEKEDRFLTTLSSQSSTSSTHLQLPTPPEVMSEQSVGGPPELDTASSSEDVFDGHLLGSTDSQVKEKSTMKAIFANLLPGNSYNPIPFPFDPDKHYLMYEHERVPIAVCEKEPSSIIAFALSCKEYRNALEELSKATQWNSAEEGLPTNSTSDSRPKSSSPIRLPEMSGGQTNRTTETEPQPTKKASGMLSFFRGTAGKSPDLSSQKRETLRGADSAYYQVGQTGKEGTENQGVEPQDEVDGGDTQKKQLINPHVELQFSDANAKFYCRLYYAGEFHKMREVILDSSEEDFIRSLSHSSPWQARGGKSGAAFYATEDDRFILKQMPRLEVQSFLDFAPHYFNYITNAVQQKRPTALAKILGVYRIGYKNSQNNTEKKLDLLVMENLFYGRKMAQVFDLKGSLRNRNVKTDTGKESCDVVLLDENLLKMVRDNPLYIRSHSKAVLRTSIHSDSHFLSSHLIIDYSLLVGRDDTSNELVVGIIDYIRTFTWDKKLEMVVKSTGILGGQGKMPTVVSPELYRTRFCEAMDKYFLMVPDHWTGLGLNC
Chain of Serine/threonine-protein kinase MAK (Homo sapiens) (P20794 whole entry, the tested form may be a part): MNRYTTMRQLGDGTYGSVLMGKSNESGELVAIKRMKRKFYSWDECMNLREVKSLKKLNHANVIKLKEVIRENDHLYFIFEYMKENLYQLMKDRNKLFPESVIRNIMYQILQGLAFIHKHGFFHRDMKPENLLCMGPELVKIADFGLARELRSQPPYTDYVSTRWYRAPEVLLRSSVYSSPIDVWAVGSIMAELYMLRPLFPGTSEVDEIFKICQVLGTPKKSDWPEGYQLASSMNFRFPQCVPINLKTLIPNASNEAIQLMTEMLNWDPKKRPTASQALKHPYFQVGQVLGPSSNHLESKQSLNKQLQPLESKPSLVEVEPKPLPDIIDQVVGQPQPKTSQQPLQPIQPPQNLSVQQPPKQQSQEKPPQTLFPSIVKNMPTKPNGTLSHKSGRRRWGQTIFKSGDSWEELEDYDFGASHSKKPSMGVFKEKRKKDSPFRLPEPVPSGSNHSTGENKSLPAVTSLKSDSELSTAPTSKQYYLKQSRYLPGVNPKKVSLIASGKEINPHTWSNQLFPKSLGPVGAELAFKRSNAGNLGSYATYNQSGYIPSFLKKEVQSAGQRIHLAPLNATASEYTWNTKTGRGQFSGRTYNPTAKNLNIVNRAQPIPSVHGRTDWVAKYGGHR

inhibition [18]	inhibition [19]	inhibition [20]	Compound	Kd [1]	EC50 [2]	inhibition [3]	inhibition [4]	inhibition [5]	EC50 [6]	EC50 [7]	inhibition [8]	inhibition [9]	inhibition [10]	EC50 [11]	inhibition [12]	EC50 [13]	inhibition [14]	inhibition [15]	inhibition [16]	inhibition [17]
–	–	–	CN(C)[C@@H]1CC[C@@]2(C)[C@@H](CC[C@@H]3[C@@H]2CC[C@]2(C)C(c4ccc5ccncc5c4)=CC[C@@H]32)C1	0.018 µM	9 µM	> 80%	> 80%	> 80%	5.5 µM	11.4 µM	> 80%	> 80%	> 80%	12.5 to 25 µM	> 80%	7.6 µM	> 80%	> 80%	> 80%	> 80%
> 80%	> 80%	> 80%	CN(C)[C@@H]1CC[C@@]2(C)[C@@H](CC[C@@H]3[C@@H]2CC[C@]2(C)C(c4cncc(Cl)c4)=CC[C@@H]32)C1	0.013 µM	11.2 µM	–	–	> 80%	8.6 µM	20.5 µM	> 80%	–	–	12.5 to 25 µM	–	7.5 µM	–	–	–	–
–	–	–	CN(C)[C@@H]1CC[C@@]2(C)[C@@H](CC[C@@H]3[C@@H]2CC[C@]2(C)C(c4cccnc4)=CC[C@@H]32)C1	–	10.2 µM	–	–	–	10.1 µM	29.7 µM	–	–	–	25 to 50 µM	–	10 µM	–	–	–	–
–	–	–	CN(C)[C@@H]1CC[C@@]2(C)[C@@H](CC[C@@H]3[C@@H]2CC[C@]2(C)C(c4ccc5cnccc5c4)=CC[C@@H]32)C1	–	3.9 µM	–	–	–	4.1 µM	7.1 µM	–	–	–	6.5 to 12.5 µM	–	2.7 µM	–	–	–	–

From ChEMBL document CHEMBL4619723, “New CDK8 inhibitors as potential anti-leukemic agents - Design, synthesis and biological evaluation” (Bioorg Med Chem, 2020)
